Data from ChEMBL document CHEMBL1155174, “Cross-resistance to medical and agricultural azole drugs in yeasts from the oropharynx of human immunodeficiency virus patients and from environmental Bavarian vine grapes” (2007).
Converted amounts (≈) assume the structure as drawn.

What was measured:
Assay type in all cases: functional
Cryptococcus neoformans = test: Antifungal activity against Cryptococcus neoformans ATCC 90112 by NCCLS M27-A2 method
Nakaseomyces glabratus [1] = test: Antifungal activity against Candida glabrata isolates from feeding stuffs by NCCLS M27-A2 method
Procedure, shortened: (§1)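 Broth dilution per NCCLS M27-A2, with azoles serially diluted in high-resolution antifungal assay medium over 0.125–128, 0.03–64 or 0.06–128 μg/ml depending on the drug. MIC endpoints were read spectrophotometrically at 540 nm. Values are reported per species or source group as median and range.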

Candida albicans [2] = test: Antifungal activity against Candida albicans isolates from HIV infected patient during fluconazole therapy by NCCLS M27-A2 method; procedure, shortened: as §1
Diutina rugosa = test: Antifungal activity against Candida rugosa isolates from feeding stuff by NCCLS M27-A2 method; procedure, shortened: as §1
Candida albicans [3] = test: Antifungal activity against Candida albicans isolates by NCCLS M27-A2 method; procedure, shortened: as §1
Saccharomyces cerevisiae = test: Antifungal activity against sSaccharomyces cerevisiae isolates from grapes by NCCLS M27-A2 method; procedure, shortened: as §1
Pichia fermentans = test: Antifungal activity against Candida lambica isolates from grapes by NCCLS M27-A2 method; procedure, shortened: as §1
Candida albicans [4] = test: Antifungal activity against Candida albicans isolates from animals by NCCLS M27-A2 method; procedure, shortened: as §1
Hanseniaspora uvarum = test: Antifungal activity against sKloeckera apiculata isolates from grapes by NCCLS M27-A2 method; procedure, shortened: as §1
Starmerella stellata = test: Antifungal activity against sCandida stellata isolates from grapes by NCCLS M27-A2 method; procedure, shortened: as §1
Pichia norvegensis = test: Antifungal activity against Candida norvegensis isolates from grapes by NCCLS M27-A2 method; procedure, shortened: as §1
Pichia kudriavzevii [5] = test: Antifungal activity against Candida krusei ATCC 6258 by NCCLS M27-A2 method; procedure, shortened: as §1
Pichia kudriavzevii [6] = test: Antifungal activity against Candida krusei isolates from grapes and feeding stuffs by NCCLS M27-A2 method; procedure, shortened: as §1
Wickerhamomyces anomalus = test: Antifungal activity against Pichia anomala isolates from grapes by NCCLS M27-A2 method; conditions: Hansenula anomala; procedure, shortened: as §1
Candida parapsilosis = test: Antifungal activity against Candida parapsilosis ATCC 22013 by NCCLS M27-A2 method; conditions: Lodderomyces parapsilosis
Candida albicans [7] = test: Antifungal activity against Candida albicans isolates from HIV infected patient before fluconazole therapy by NCCLS M27-A2 method; procedure, shortened: as §1
Rhodotorula = test: Antifungal activity against Rhodotorula sp. isolates from grapes by NCCLS M27-A2 method; procedure, shortened: as §1
Saccharomycopsis = test: Antifungal activity against Saccharomycopsis guttulata isolates from feeding stuff by NCCLS M27-A2 method; procedure, shortened: as §1
Nakaseomyces glabratus [8] = test: Antifungal activity against Candida glabrata ATCC 90030 by NCCLS M27-A2 method; procedure, shortened: as §1

SMILES | MIC50 (Cryptococcus neoformans) | MIC50 (Nakaseomyces glabratus [1]) | MIC50 (Candida albicans [2]) | MIC50 (Diutina rugosa) | MIC50 (Candida albicans [3]) | MIC50 (Saccharomyces cerevisiae) | MIC50 (Pichia fermentans) | MIC50 (Candida albicans [4]) | MIC50 (Hanseniaspora uvarum) | MIC50 (Starmerella stellata) | MIC50 (Pichia norvegensis) | MIC50 (Pichia kudriavzevii [5]) | MIC50 (Pichia kudriavzevii [6]) | MIC50 (Wickerhamomyces anomalus) | MIC50 (Candida parapsilosis) | MIC50 (Candida albicans [7]) | MIC50 (Rhodotorula) | MIC50 (Saccharomycopsis) | MIC50 (Nakaseomyces glabratus [8])
OC(Cn1cncn1)(Cn1cncn1)c1ccc(F)cc1F [FLUCONAZOLE] | 8 µg/mL (≈ 26.1 µM) | 32 µg/mL (≈ 104 µM) | 128 µg/mL (≈ 418 µM) | 1 µg/mL (≈ 3.27 µM) | 0.12 µg/mL (≈ 0.392 µM) | 8 µg/mL (≈ 26.1 µM) | 128 µg/mL (≈ 418 µM) | 0.25 µg/mL (≈ 0.816 µM) | 0.5 µg/mL (≈ 1.63 µM) | 64 µg/mL (≈ 209 µM) | 128 µg/mL (≈ 418 µM) | 64 µg/mL (≈ 209 µM) | 64 µg/mL (≈ 209 µM) | 2 µg/mL (≈ 6.53 µM) | 2 µg/mL (≈ 6.53 µM) | 2.25 µg/mL (≈ 7.35 µM) | 16 µg/mL (≈ 52.2 µM) | 1 µg/mL (≈ 3.27 µM) | 
O=c1c2cc(F)ccc2nc(-n2cncn2)n1-c1ccc(Cl)cc1Cl [FLUQUINCONAZOLE] | 0.12 µg/mL (≈ 0.319 µM) | 1 µg/mL (≈ 2.66 µM) | 64 µg/mL (≈ 170 µM) | 0.12 µg/mL (≈ 0.319 µM) | 0.5 µg/mL (≈ 1.33 µM) | 0.25 µg/mL (≈ 0.665 µM) | 64 µg/mL (≈ 170 µM) | 0.5 µg/mL (≈ 1.33 µM) | 0.12 µg/mL (≈ 0.319 µM) | 64 µg/mL (≈ 170 µM) | 64 µg/mL (≈ 170 µM) | 128 µg/mL (≈ 340 µM) | 128 µg/mL (≈ 340 µM) | 4 µg/mL (≈ 10.6 µM) | 2 µg/mL (≈ 5.32 µM) | 0.375 µg/mL (≈ 0.997 µM) | 0.5 µg/mL (≈ 1.33 µM) | 64 µg/mL (≈ 170 µM) | 32 µg/mL (≈ 85.1 µM)
CCC(C)n1ncn(-c2ccc(N3CCN(c4ccc(OCC5COC(Cn6cncn6)(c6ccc(Cl)cc6Cl)O5)cc4)CC3)cc2)c1=O (stereo unspecified) [ITRACONAZOLE] | 0.5 µg/mL (≈ 0.709 µM) | 1 µg/mL (≈ 1.42 µM) | 0.75 µg/mL (≈ 1.06 µM) | 0.06 µg/mL (≈ 0.085 µM) | 0.06 µg/mL (≈ 0.085 µM) | 2 µg/mL (≈ 2.83 µM) | 2 µg/mL (≈ 2.83 µM) | 0.12 µg/mL (≈ 0.17 µM) | 0.25 µg/mL (≈ 0.354 µM) | 2 µg/mL (≈ 2.83 µM) | 1 µg/mL (≈ 1.42 µM) | 0.5 µg/mL (≈ 0.709 µM) | 1 µg/mL (≈ 1.42 µM) | 0.5 µg/mL (≈ 0.709 µM) | 0.25 µg/mL (≈ 0.354 µM) | 0.06 µg/mL (≈ 0.085 µM) | 0.06 µg/mL (≈ 0.085 µM) | 0.5 µg/mL (≈ 0.709 µM) | 4 µg/mL (≈ 5.67 µM)
CC(=O)N1CCN(c2ccc(OCC3COC(Cn4ccnc4)(c4ccc(Cl)cc4Cl)O3)cc2)CC1 (stereo unspecified) [KETOCONAZOLE] | 2 µg/mL (≈ 3.76 µM) | 4 µg/mL (≈ 7.53 µM) | 2 µg/mL (≈ 3.76 µM) | 0.25 µg/mL (≈ 0.47 µM) | 0.03 µg/mL (≈ 0.0565 µM) | 2 µg/mL (≈ 3.76 µM) | 4 µg/mL (≈ 7.53 µM) | 0.5 µg/mL (≈ 0.941 µM) | 0.25 µg/mL (≈ 0.47 µM) | 8 µg/mL (≈ 15.1 µM) | 2 µg/mL (≈ 3.76 µM) | 2 µg/mL (≈ 3.76 µM) | 8 µg/mL (≈ 15.1 µM) | 1 µg/mL (≈ 1.88 µM) | 0.12 µg/mL (≈ 0.226 µM) | 0.25 µg/mL (≈ 0.47 µM) | 0.5 µg/mL (≈ 0.941 µM) | 2 µg/mL (≈ 3.76 µM) | 8 µg/mL (≈ 15.1 µM)
CCCC(Cn1cncn1)c1ccc(Cl)cc1Cl (stereo unspecified) [PENCONAZOLE] | 4 µg/mL (≈ 14.1 µM) | 4 µg/mL (≈ 14.1 µM) | 12 µg/mL (≈ 42.2 µM) | 1 µg/mL (≈ 3.52 µM) | 2 µg/mL (≈ 7.04 µM) | 2 µg/mL (≈ 7.04 µM) | 64 µg/mL (≈ 225 µM) | 2 µg/mL (≈ 7.04 µM) | 0.5 µg/mL (≈ 1.76 µM) | 96 µg/mL (≈ 338 µM) | 64 µg/mL (≈ 225 µM) | 64 µg/mL (≈ 225 µM) | 128 µg/mL (≈ 450 µM) | 8 µg/mL (≈ 28.2 µM) | 8 µg/mL (≈ 28.2 µM) | 0.25 µg/mL (≈ 0.88 µM) | 16 µg/mL (≈ 56.3 µM) | 8 µg/mL (≈ 28.2 µM) | 4 µg/mL (≈ 14.1 µM)
CC(C)(C)C(O)(CCc1ccc(Cl)cc1)Cn1cncn1 (stereo unspecified) [TEBUCONAZOLE] | 4 µg/mL (≈ 13 µM) | 2 µg/mL (≈ 6.5 µM) | 24 µg/mL (≈ 78 µM) | 0.06 µg/mL (≈ 0.195 µM) | 0.06 µg/mL (≈ 0.195 µM) | 1 µg/mL (≈ 3.25 µM) | 16 µg/mL (≈ 52 µM) | 0.185 µg/mL (≈ 0.601 µM) | 0.06 µg/mL (≈ 0.195 µM) | 64 µg/mL (≈ 208 µM) | 4 µg/mL (≈ 13 µM) | 32 µg/mL (≈ 104 µM) | 64 µg/mL (≈ 208 µM) | 4 µg/mL (≈ 13 µM) | 1 µg/mL (≈ 3.25 µM) | 0.75 µg/mL (≈ 2.44 µM) | 1 µg/mL (≈ 3.25 µM) | 4 µg/mL (≈ 13 µM) | 8 µg/mL (≈ 26 µM)
CC(C)(C)C(O)C(Oc1ccc(Cl)cc1)n1cncn1 (stereo unspecified) [TRIADIMENOL] | 4 µg/mL (≈ 13.5 µM) | 8 µg/mL (≈ 27 µM) | 64 µg/mL (≈ 216 µM) | 1 µg/mL (≈ 3.38 µM) | 2 µg/mL (≈ 6.76 µM) | 8 µg/mL (≈ 27 µM) | 128 µg/mL (≈ 433 µM) | 1.5 µg/mL (≈ 5.07 µM) | 0.25 µg/mL (≈ 0.845 µM) | 128 µg/mL (≈ 433 µM) | 64 µg/mL (≈ 216 µM) | 32 µg/mL (≈ 108 µM) | 64 µg/mL (≈ 216 µM) | 16 µg/mL (≈ 54.1 µM) | 16 µg/mL (≈ 54.1 µM) | 2 µg/mL (≈ 6.76 µM) | 64 µg/mL (≈ 216 µM) | 16 µg/mL (≈ 54.1 µM) | 8 µg/mL (≈ 27 µM)
C[C@@H](c1ncncc1F)[C@](O)(Cn1cncn1)c1ccc(F)cc1F [VORICONAZOLE] | 0.25 µg/mL (≈ 0.716 µM) | 0.25 µg/mL (≈ 0.716 µM) | 1.5 µg/mL (≈ 4.29 µM) | 0.03 µg/mL (≈ 0.0859 µM) | 0.03 µg/mL (≈ 0.0859 µM) | 0.5 µg/mL (≈ 1.43 µM) | 2 µg/mL (≈ 5.73 µM) | 0.03 µg/mL (≈ 0.0859 µM) | 0.03 µg/mL (≈ 0.0859 µM) | 1 µg/mL (≈ 2.86 µM) | 2 µg/mL (≈ 5.73 µM) | 1 µg/mL (≈ 2.86 µM) | 1 µg/mL (≈ 2.86 µM) | 0.25 µg/mL (≈ 0.716 µM) | 0.06 µg/mL (≈ 0.172 µM) | 0.03 µg/mL (≈ 0.0859 µM) | 0.06 µg/mL (≈ 0.172 µM) | 0.12 µg/mL (≈ 0.344 µM) | 2 µg/mL (≈ 5.73 µM)
